This assay is described as follows: Inhibitory activity against CDK4 using recombinant human cyclin D2-CDK4 complex expressed in sf9 cells. The gist of the method: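 Recombinant human cyclin D2–Cdk4, baculovirus-expressed in Sf9 cells and HPLC-purified; incubated with 50 µM ATP plus 0.5-1.5 µCi [33P]-ATP, 100 µM or 400 µM G1 peptide, in 20 mM Tris-HCl pH 7.4, 10 mM MgCl2, 4.5 mM 2-mercaptoethanol, 1 mM EGTA, 30 °C, 45 min.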

Data on 33 molecules can be found in ChEMBL document CHEMBL1134321, “Structure-based generation of a new class of potent Cdk4 inhibitors: new de novo design strategy and library design” (J Med Chem, 2001).

Each structure is given as a SMILES string. pIC50: −log10 of the molar value.

On to `Nc1nc(O)c2nc(CNc3ccc(C(=O)O)cc3)cnc2n1` [PTEROIC ACID], for which the pIC50 is 4.80. Take `O=C(NCc1ccccc1)Nc1ccccn1`: the pIC50 was below 4.00. The same measure for `COc1nc(N)c(C#N)c(-c2ccc3c(c2)OCO3)c1C#N`: 4.44; for `CN(C)c1cc(NC(=O)Nc2ccccc2)c2ccccc2n1`: 4.05; for `Cc1ccc(Cl)cc1NC(=O)Nc1cccc2ccc(O)cc12`: 4.36. The value for `O=C(Nc1ccccn1)Nc1cccc2c1C(=O)NC2=O` was 5.44; that for `O=C(Nc1ccccn1)Nc1cccc2ncccc12` was 5.62. For `O=C(Nc1cc(-c2cccs2)ccn1)Nc1cccc2c1C1CCCN1C2=O` (stereo not drawn), the pIC50 was 7.96.

Take `O=C(Nc1nccs1)Nc1cccc2ccc(O)cc12`: the pIC50 was 4.64. The same measure for `O=C(Cc1ccccc1)Nc1cccc2ccc(O)cc12`: below 3.00. The value for `Nc1nc(N)c2nc(-c3ccccc3)c(N)nc2n1` [TRIAMTERENE] was 3.68. The same measure for `CSc1ccc(NC(=O)Nc2cccc3c(O)cccc23)cc1`: 4.40; for `O=C(NCc1ccccc1)Nc1cccc2ccc(O)cc12`: 3.39; for `O=C(Nc1ccc2c[nH]nc2c1)Nc1ccccn1`: 6.17.

As to `O=C(Nc1ccccn1)NC1CCCCC1`, the pIC50 is below 4.00. The value for `O=C(Nc1cccc2ccc(O)cc12)NC1CCCC1` was 3.82; that for `C=C(O)c1ccc2n1C(=O)c1cccc(NC(=O)Nc3ccccn3)c1-2` was 7.77. The value for `O=C(Nc1ccccn1)Nc1cccc2ccc(O)cc12` was 5.12. In the case of `O=C(Nc1ccccn1)Nc1cccc2c1[C@H]1CCCN1C2=O`, the pIC50 is 7.38. The value for `O=C(Nc1ccc2ncccc2c1)Nc1ccc2ncccc2c1` was 4.11; that for `Cc1[nH]c2ccccc2c1/C=C1/NC(=S)NC1=O` was 4.85; that for `CN(C)c1cc(NC(=O)Nc2cccc(Cl)c2)c2ccccc2n1` was 4.44. Regarding `O=C(Nc1ccccn1)Nc1cccc2c1-c1ccccc1C2=O`, the pIC50 is 7.00.

On to `O=C(Nc1cccnc1)Nc1cccc2ccc(O)cc12`, for which the pIC50 is 3.47.

Consider `O=C(Nc1ccccn1)Nc1cccc2c1[C@@H]1CCCN1C2=O`, for which the pIC50 was 6.72. The same measure for `O=C(Nc1ccccc1)Nc1ccccn1`: 4.00. `Nc1nc(N)nc(C2=Cc3cc(Cl)ccc3OC2)n1`: the pIC50 is 3.35. The value for `CC(C)NC(=O)Nc1cccc2ccc(O)cc12` was 3.66; that for `O=C(Nc1ccccc1)Nc1cccc2ccc(O)cc12` was 3.92; that for `O=C1NC(=S)NC(=O)C1=Cc1c(O)ccc2ccccc12` was 4.00. In the case of `O=C1NC(=O)C(=Cc2ccc3c(c2)OCO3)C(=O)N1`, the pIC50 was 3.46. The same measure for `O=C(Nc1ccncc1)Nc1cccc2ccc(O)cc12`: 3.96. For the molecule `O=C(Nc1ccccn1)Nc1cccc2c1-c1cccn1C2=O`, the pIC50 is 7.47.

A word on the pIC50: it is the negative decadic logarithm of the IC50, by convention in mol/L.
